Results from ChEMBL document CHEMBL4680345, “Thioether-linked dihydropyrrol-2-one analogues as PqsR antagonists against antibiotic resistant Pseudomonas aeruginosa” (Bioorg Med Chem, 2021).
Activity calls are given as the source filed them. No cut-off for these calls is given here.

Tests used:
[1] = system: Pseudomonas aeruginosa PAO1; assay: Inhibition of PqsR in Pseudomonas aeruginosa PAO1 harboring GFP fused pqsA at 125 ug/ml measured every 15 mins for 6 to 8 hrs by reporter assay relative to control; conditions: dose 125.0 µg/ml, time 6-8 hrs
How it was run: (§1)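 PAO1 carrying PqsR-regulated pqsA promoter–gfp fusion; overnight culture in Mueller Hinton broth exposed to serially diluted compounds (40 mM DMSO stocks, diluted in medium) at 37 °C with intermittent shaking. GFP fluorescence and OD600 read every 15 min for at least 6–8 h; fluorescence normalised to OD600. Negative control: medium with 1.25% DMSO. Run in triplicate.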

[2] = Inhibition of planktonic growth of Pseudomonas aeruginosa PAO1 up to 125 ug/ml incubated for 24 hrs; conditions: dose <=125 µg/ml
How it was run: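 PAO1 at 5×10^5 CFU/mL in MHB. Compound added from 10 mg/mL DMSO stock, up to 125 µg/mL final. Incubated 24 h at 37 °C with intermittent agitation, OD600 read every 15 min. DMSO (1.25%) as control. One experiment per compound with three technical replicates.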

[3] = Inhibition of PqsR in Pseudomonas aeruginosa PAO1 harboring GFP fused pqsA measured every 15 mins for 6 to 8 hrs by reporter assay; how it was run: as §1
Pseudomonas aeruginosa [4] = assay: Antibiofilm activity against Pseudomonas aeruginosa PAO1 assessed as reduction in biomass at 250 to 400 uM measured after 48 hrs by crystal violet staining based assay relative to control; format: functional; conditions: dose 250-400 µM
How it was run: (§2)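 Biofilms started from TSB-grown cultures at OD600 0.1 ± 0.02 with compound (250 and 400 µM) or DMSO control. Incubated 48 h at 37 °C, 100 rpm, then washed with PBS. Stained with 0.1% (w/v) crystal violet for 1 h at 37 °C, 150 rpm, washed three times and dried. Dye dissolved in 80% ethanol and read at OD550. Biomass expressed as % decrease versus DMSO control, set at 100%.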

Pseudomonas aeruginosa [5] = assay: Antibiofilm activity against Pseudomonas aeruginosa PAO1 assessed as decrease in bacterial co-aggregation at 150 to 400 uM measured after 24 hrs by phase contrast microscopic analysis; format: functional, organism-based; conditions: dose 150-400 µM
How it was run: (§3)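 Overnight TSB cultures resuspended to OD600 0.1 ± 0.02 in TSB. Biofilms grown 24 h at 37 °C, 100 rpm with compound at 250 µM or DMSO control. Washed twice with PBS to remove loosely adhered cells. Imaged by phase contrast microscopy to assess biofilm morphology and aggregation.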

Pseudomonas aeruginosa [6] = assay: Antibiofilm activity against Pseudomonas aeruginosa ATCC 25619 assessed as decrease in bacterial co-aggregation at 150 to 400 uM measured after 24 hrs by phase contrast microscopic analysis; format: functional, organism-based; conditions: dose 150-400 µM; how it was run: as §3
Pseudomonas aeruginosa [7] = assay: Antibiofilm activity against Pseudomonas aeruginosa PAO1 assessed as decrease in bacterial co-aggregation at 150 to 400 uM measured […] by microscopic analysis (reference value: 26 %); format: functional; set-up: scale not given: the % may be the effect or the level left; conditions: dose 150-400 µM
Pseudomonas aeruginosa [8] = assay: Antibiofilm activity against Pseudomonas aeruginosa ATCC 25619 assessed as decrease in bacterial co-aggregation at 150 to 400 uM measured […] by microscopic analysis (reference value: 23 %); format: functional; set-up: scale not given: the % may be the effect or the level left; conditions: dose 150-400 µM
Pseudomonas aeruginosa [9] = assay: Antibiofilm activity against Pseudomonas aeruginosa ATCC 25619 assessed as reduction in biomass at 250 to 400 uM measured after 48 hrs by crystal violet staining based assay relative to control; format: functional; conditions: dose 250-400 µM; how it was run: as §2

SMILES | inhibition [1] [%] | other results
O=C1C=C(c2cccc(F)c2)/C(=C/Sc2ccccn2)N1 | 47 | –
O=C1C=C(c2ccc(F)cc2)/C(=C/Sc2ccc(Cl)cc2)N1 | 46 | –
CCCS/C=C1\NC(=O)C=C1c1ccccc1 | 20 | –
O=C1C=C(c2ccc(Cl)cc2)/C(=C/Sc2ccccn2)N1 | 18 | –
O=C1C=C(c2ccc(Br)cc2)/C(=C/Sc2ccccc2)N1 | 52 | –
O=C1C=C(c2ccccc2)/C(=C/Sc2ccccn2)N1 | 53 | –
O=C1C=C(c2ccc(Cl)cc2)/C(=C/Sc2ccc(Cl)cc2)N1 | 36 | –
O=C1C=C(c2ccccc2)/C(=C/Sc2ccccc2)N1 | 52 | –
O=C1C=C(c2ccc(F)cc2)/C(=C/Sc2ccccc2)N1 | 45 | –
CCCS/C=C1\NC(=O)C=C1c1ccc(Br)cc1 | 62 | growth inhibition (GI) [2]: Non-Toxic; IC50 [3]: 100 µM; inhibition (INH) (Pseudomonas aeruginosa [4]): 20%; Activity (Pseudomonas aeruginosa [5]): Active; Activity (Pseudomonas aeruginosa [6]): Active; Activity (Pseudomonas aeruginosa [7]): 13%; Activity (Pseudomonas aeruginosa [8]): 11%; inhibition (INH) (Pseudomonas aeruginosa [9]): 20%
O=C1C=C(c2ccccc2F)/C(=C/Sc2ccc(Cl)cc2)N1 | 55 | –
O=C1C=C(c2ccccc2F)/C(=C/Sc2ccccc2)N1 | 42 | –
O=C1C=C(c2ccc(F)cc2)/C(=C/Sc2ccccn2)N1 | 63 | growth inhibition (GI) [2]: Non-Toxic; IC50 [3]: 32 µM; inhibition (INH) (Pseudomonas aeruginosa [4]): 20%; Activity (Pseudomonas aeruginosa [5]): Active; Activity (Pseudomonas aeruginosa [6]): Active; Activity (Pseudomonas aeruginosa [7]): 13%; Activity (Pseudomonas aeruginosa [8]): 11%; inhibition (INH) (Pseudomonas aeruginosa [9]): 20%
O=C1C=C(c2ccccc2)/C(=C/Sc2ccc(Cl)cc2)N1 | 43 | –
O=C1C=C(c2ccc(Br)cc2)/C(=C/Sc2ccc(Cl)cc2)N1 | 33 | –
O=C1C=C(c2ccc(Br)cc2)/C(=C/Sc2ccccn2)N1 | 20 | –
O=C1C=C(c2ccccc2F)/C(=C/Sc2ccccn2)N1 | 40 | –
CCCS/C=C1\NC(=O)C=C1c1ccccc1F | 7 | –
O=C1C=C(c2ccc(Cl)cc2)/C(=C/Sc2ccccc2)N1 | 45 | –
CCCS/C=C1\NC(=O)C=C1c1ccc(Cl)cc1 | 59 | IC50 [3]: 90 µM
